# From PubChem BioAssay AID651787 (The Scripps Research Institute Molecular Screening Center, 2012)
# The campaign covered roughly 2,400 compounds. About 1,200 (50%) were called active. So high a share suggests a set chosen from earlier hits. The list is a sample of the results. Unmarked numbers belong to inactive results.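 The calls were made as follows: active = activation above the run cutoff, the mean activation over all tested wells plus 3 SD (cut at about 12% in these data); inactive = the rest.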
# Assay: calcium rise in parental Ga16 cells – cell-based, fluorescence, CHO-Ga16 parental line, counter-screen for hTAAR1 agonist project (AID 651787)
# Details: Fluo-8 calcium fluorescence, at 3 µM, hits give high values, normalized to maximal ATP response, DMSO zero
# In short: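 Assay system: Gα16-overexpressing parental CHO cells; read-out basis: percent activation from max/basal fluorescence ratio; schedule: 17-24 h seeding, dye 75 min 37 °C, 30 min RT; control set: DMSO (0%) and EC100 ATP (100%); signal: kinetic Fluo-8 calcium fluorescence, ex 470-495/em 515-575 nm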
row,Structure (SMILES),activation
1,O=C1CCCN2N=C(SCC(=O)Nc3ccc(Br)cc3)SC2=N1,8.82%
2,CCCCCCCCCCOC(=O)Cn1c(COc2ccc(C)cc2)[n+](C)c2ccccc21,76.5% (active)
3,CCC(c1nnnn1Cc1ccco1)N(CCc1ccccc1)Cc1cc2cccc(C)c2[nH]c1=O (stereo not given),8.41%
4,O=C1C=C(c2ccc(Cl)cc2)C(=O)N1Nc1ccccc1,46% (active)
5,O=C(N[C@H](C(=O)N1CCC[C@H]1C(=O)NCCc1ccccc1Cl)c1ccccc1)c1ccccc1,1.78%
6,O=C(Nc1ccccc1)Nc1nnc(COc2ccccc2F)s1,8.56%
7,CCCc1cc(C(=O)Nc2ccc(C(=O)OC)cc2)cs1,4.88%
8,CCCCCc1c(-c2ccc(OC)c(OC)c2)ncn1CCc1ccccc1OC,17.4% (active)
9,Cc1onc(-c2ccccc2)c1C(=O)NNC(=S)NC(=O)c1ccc(F)cc1,105% (active)
10,Cc1ccc(S(=O)(=O)N(CC(=O)N2CCc3ccccc3C2)c2cccc(Cl)c2)cc1,-0.38%
11,Nc1c(NCCc2ccccc2)c2ccccc2oc1=O,6.54%
12,CCOc1ccc(Br)cc1CSC(=N)N,9.07%
13,Cc1c(CNCCc2ccccc2)c(C(=O)O)c(C)n1-c1ccccc1,1.76%
14,CCCCC(=O)NNC(=S)NC(=O)C(c1ccccc1)c1ccccc1,119% (active)
15,COc1cc(OC)c(-n2cc(-c3ccc(Cl)cc3)[nH]c2=O)cc1Cl,74.4% (active)
16,CCCCCc1c(Cc2ccccc2)ncn1CCc1ccccc1OC,17% (active)
17,O=C(c1noc2c1CCCC2)N1CCc2ccccc2C1,3.31%
18,COCCCn1c(Cc2csc(Nc3cccc(Cl)c3)n2)nnc1SCC(=O)OC1CCCCC1,3.91%
19,COc1ccc(C(=O)NC(=S)NNC(=O)CCc2ccccc2)cc1,87.2% (active)
20,Nc1nonc1-n1nnc(C(=O)N/N=C/c2ccc(Cl)cc2)c1-c1ccc2c(c1)OCO2,92.4% (active)
21,CCCCc1c(-c2ccc(Cl)cc2)ncn1CCc1ccccc1OC,16.1% (active)
22,c1ccc(CCN2CN=C(Nc3nc4ccccc4o3)NC2)cc1,0.14%
23,c1ccc(Nc2nc(N3CCOCC3)c3ccccc3n2)cc1,14.2% (active)
24,COc1ccc(Cl)cc1C(=O)NNC(=S)NC(=O)/C=C/c1ccco1,83.3% (active)

row,Structure (SMILES),activation
1,COc1cc(OC)cc(C(=O)N[C@H](C(=O)OCC(=O)NC(C)c2ccccc2)C(C)C)c1 (stereo not given in full),24.2% (active)
2,Cc1ccc(Sc2cc(N3CCOCC3)nc(-c3ccccc3)n2)cc1,4.27%
3,Cc1ccc(NC(=O)CCN2CCc3ccccc3C2)cc1,10.8%
4,c1ccc(-c2csc(N3CCc4ccccc4C3)n2)cc1,0.58%
5,CC(NC(=O)c1cc(-c2ccccc2)on1)c1ccccc1 (stereo not given),37.5% (active)
6,O=C(NCCc1ccccc1)C(=O)NCC1OCCN1S(=O)(=O)c1cccs1 (stereo not given),1.98%
7,O=C(O)C1CC=CCC1C(=O)NCCc1ccccc1 (stereo not given),0.16%
8,Cc1cccc(NC(=O)C(C)N2C(=O)C3C4CC(C(Br)C4Br)C3C2=O)c1 (stereo not given),25.2% (active)
9,CCOC(=O)Cc1csc(NC(=O)Nc2ccccc2)n1,10.9%
10,COc1ccc2cc(-c3[nH]ncc3CNCCn3nc(C)cc3C)ccc2c1,0.78%
11,O=C(NCCc1ccccc1)Oc1ccc(Cl)cc1,1.7%
12,CCN(CC)c1ccc2oc(=O)c(C)nc2c1,43.7% (active)
13,O=C(Nc1ccc(F)cc1)Nc1nnc([C@H]2C[C@H](O)[C@@H](CO)O2)s1,4.42%
14,O=C(Nc1cccc(NC(=O)c2ccc(Br)cc2)c1)c1ccccc1,5.7%
15,COc1ccc(OC)c(NC(=S)N2CCc3ccccc3C2)c1,0.03%
16,Cc1ccc(Cl)cc1N1CCN(C(=O)c2cccc3c(=O)c(C)c(-c4ccccc4)oc23)CC1,78.9% (active)
17,O=c1cnnc(Nc2ccccc2)[nH]1,4.92%
18,c1ccc2c(c1)OCC(CNc1ncnc3nc[nH]c13)O2 (stereo not given),170% (active)
19,S=C(NCCc1ccccc1)N1CCn2cccc2C1c1ccncc1 (stereo not given),12.7% (active)
20,CN(C(=O)CN(CCO)CC(=O)N(C)C(C)(C)Cc1ccccc1)C(C)(C)Cc1ccccc1,84.7% (active)
21,Cc1ccc(O)c(NC(=S)NC(=O)COc2ccc(Br)cc2)c1,101% (active)
22,c1ccc(C2CNCc3c2ccc2ccccc32)cc1 (stereo not given),25.6% (active)
23,CC(=O)Oc1ccc(Cn2c(C)c(C(=O)NCc3ccc(C#N)cc3)sc2=O)cc1,66.2% (active)
24,NC(=O)C1=C[C@H](c2csc3ccccc23)C[C@H](OCc2ccc(CO)cc2)O1,33.4% (active)

row,Structure (SMILES),activation
1,O=C(Cc1ccc(Cl)cc1)NC(=S)Nc1ccccc1O,103% (active)
2,CCCn1c(O)c(CN2CCCC(C)C2)c(C)c(C#N)c1=O (stereo not given),4.14%
3,O=C(Nc1ccncc1)Nc1ccc(F)cc1,4.69%
4,NC[C@H](Cc1ccccc1)NCCc1cc(C(F)(F)F)cc(C(F)(F)F)c1,21.6% (active)
5,S=C(Nc1ccc(Br)cc1)NC1CCN(Cc2ccccc2)CC1,22.9% (active)
6,CCCOc1ccc(-c2c(C(=O)N/N=C/c3ccco3)nnn2-c2nonc2N)cc1,39.5% (active)
7,O=C(NCCc1ccccc1)/C(=C\c1ccc([N+](=O)[O-])cc1)NC(=O)c1ccccc1,2.11%
8,Nc1c(C(=O)c2cccs2)sc2nsc(SCCN3CCCCC3)c12,72.3% (active)
9,O=C(Nc1ccc(Cl)cc1)N1CCc2[nH]c3ccccc3c2C1,1.95%
10,COc1ccc(C(N)c2csc(NC(=O)Nc3cccc(C(F)(F)F)c3)n2)cc1 (stereo not given),22.4% (active)
11,CCCc1ccc(OCC(=O)NNC(=S)NC(=O)c2ccco2)cc1,64.1% (active)
12,CCCCOc1ccc(CSC(=N)N)cc1[N+](=O)[O-],22.3% (active)
13,Cc1ccccc1NC(=S)NC(=O)Cc1ccc(Cl)cc1,41.1% (active)
14,CC(C)(C)CC(=O)Nc1nc(C(N)Cc2ccc(C(F)(F)F)cc2)cs1 (stereo not given),79.7% (active)
15,COc1ccc(C(=O)NC(=S)NNC(=O)c2c(-c3ccccc3)noc2C)cc1,68.8% (active)
16,CCCCCC(=O)NC(=S)NNC(=O)c1ccc([N+](=O)[O-])cc1,91.4% (active)
17,Cc1cc(=O)oc2c(C)c(OCC(=O)NCCN3CCOCC3)ccc12,4.41%
18,O=C(/C=C/[C@H]1O[C@@H](n2cnc3c(NC(=O)c4ccccc4)ncnc32)[C@H](O)[C@@H]1O)NCc1ccccc1,0.21%
19,COC(=O)c1[nH]c2cccc(C)c2c1NC(=O)CN1CCCc2ccccc21,11.5%
20,CC(Oc1ccc2ccccc2c1)C(=O)NNC(=S)NC(=O)c1ccco1 (stereo not given),75.1% (active)
21,COc1ccc(NC(=O)C(=O)NCC(c2ccco2)N2CCc3ccccc3C2)cc1 (stereo not given),0.06%
22,O=C(CSc1nc(-c2ccco2)cc(C(F)(F)F)n1)NCc1cccs1,0.35%
23,O=C(O)C1C2C=CC(O2)C1C(=O)NCCc1cccc(Cl)c1 (stereo not given),2.07%
24,CN(C)CCCN(C(=O)c1ccc(S(=O)(=O)N2CCCCCC2)cc1)c1nc2ccc(Br)cc2s1,36.2% (active)

row,Structure (SMILES),activation
1,NC(c1ccccc1)c1csc(NC(=O)Nc2cccc(C(F)(F)F)c2)n1 (stereo not given),37% (active)
2,CN(C)CCCN(C(=O)c1ccc(S(=O)(=O)N2CCCc3ccccc32)cc1)c1nc2ccc(F)cc2s1,37.7% (active)
3,CCCSc1nc2c(c(=O)n(C)c(=O)n2C)n1Cc1ccc(C)cc1,34.2% (active)
4,S=C(NCCCc1cnc[nH]1)NCCCN(Cc1ccc(Cl)c(Cl)c1)c1ccc(Br)cn1,26.5% (active)
5,CSc1nc(N)c(C#N)c(-c2ccccc2Cl)c1C#N,54.2% (active)
6,Cn1c(=O)c(=O)n(C)c2cc(S(=O)(=O)NCCc3ccccc3)ccc21,0.95%
7,CCc1c(-c2ccccc2OC)ncn1CCc1ccccc1OC,5.18%
8,CCc1ccc(-c2nn(-c3ccccc3)cc2CSC(=N)N)cc1,26.4% (active)
9,COc1ccc(C(=O)CN2C(=O)NC(C)(c3ccc(C)cc3)C2=O)cc1OC (stereo not given),20.1% (active)
10,COc1ccc2c(c1)OC(O)(C(F)(F)C(F)F)CC2=O (stereo not given),27.7% (active)
11,Nc1cccc2c1C(=O)N(Cc1nnc(-c3ccccc3Br)o1)C2=O,60.4% (active)
12,C[C@H](NC(=O)c1ccccc1)C(=O)OCC(=O)c1c[nH]c2ccccc12,0%
13,Cc1ccccc1-c1nc(CS(=O)(=O)CC(=O)N2CCc3ccccc3C2)c(C)o1,5.05%
14,Fc1ccc(NC(=S)N2CCc3[nH]c4ccccc4c3C2)cc1,11.5% (active)
15,Cc1cc(C)c2cc(C#N)c(N3CCNCC3)nc2c1,-0.65%
16,Oc1ccc2ccc3cccc[n+]3c2c1,126% (active)
17,Cc1ccn2c(=O)c(C(=O)NCCC3=CCCCC3)c(O)nc2c1,4.2%
18,N#Cc1ccc(OCCCN2CCC(C(O)(c3ccccc3)c3ccccc3)CC2)c(F)c1,21.1% (active)
19,O=C1CCCC(O)=C1C=NCCc1ccccc1,5.18%
20,CCC(c1nnnn1Cc1ccco1)N(CCc1ccccc1)Cc1cc2ccc(OC)cc2[nH]c1=O (stereo not given),4.24%
21,C#CCOc1ccc(/C=C2/C(=O)NN(c3ccccc3)C2=O)cc1OC,45.9% (active)
22,O=[N+]([O-])c1cc(S(=O)(=O)NCCc2ccccn2)ccc1Cl,2.99%
23,CN(C)c1ccc(/C=C2\NC(=S)N(Cc3ccccc3)C2=O)cc1,67.4% (active)
